In ChEMBL document CHEMBL3414496, “Synthesis and biological evaluation of novel 2-heteroarylimino-1,3-thiazolidin-4-ones as potential anti-tumor agents” (Eur J Med Chem, 2015):
Calls of active or inactive are those of the source. No cut-off for these calls is given here.

Key:
HT-29 [1] = test: Induction of redox status changes in human HT-29 cells assessed as ROS content in absence of 1 mM ascorbic acid by DCF-DA staining based fluorescence assay (reference value: 100%)
HT-29 [2] = test: Induction of nuclear fragmentation in human HT-29 cells incubated for 2 days by DAPI staining based UV fluorescent microscopy; assay type: functional, cell-based
How it was run: (§1)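 HT29 cells in 35 mm dishes treated over two days, fixed in 70% ethanol for 5 min and rinsed with PBS. Stained with 1 µM DAPI in PBS for 15 min and imaged by UV fluorescence microscopy for nuclear morphology.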

HT-29 [3] = test: Induction of redox status changes in human HT-29 cells assessed as RNS content by DAF-2DA staining based fluorescence assay (reference value: 100%); assay type: functional
How it was run: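 HT29 cells treated two days after seeding, then loaded with 1 µM DAF-2DA for 30 min at 37°C. Cells trypsinized and resuspended in PBS, and 30 000 cells/sample measured by flow cytometry (FL-1). Expressed as % of DMSO-treated cells. Triplicates from three independent experiments.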

HT-29 [4] = test: Inhibition of cell growth in human HT-29 cells assessed as mitotic index ratio in absence of 1 mM ascorbic acid (reference value: 1); assay type: functional
How it was run: (§2)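 HT29 cells treated daily from 48 h after seeding, over three days with daily medium changes, in 0.1% (v/v) DMSO vehicle. Cells trypsinised, mixed 1:1 with 0.04% trypan blue, and living cells counted by haemocytometer under microscope. Mitotic index is treated count relative to DMSO control. Triplicate determinations, two independent experiments, mean ± S.E.M.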

HT-29 [5] = test: Induction of redox status changes in human HT-29 cells assessed as RNS content by DHR123 staining based fluorescence assay (reference value: 100%); assay type: functional
How it was run: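 HT29 cells treated two days after seeding, then loaded with 25 µM DHR for 20 min at 37°C. Cells trypsinized and resuspended in PBS, and 30 000 cells/sample read by flow cytometry (FL-1). Expressed as % of DMSO controls. Triplicates from three independent experiments.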

HT-29 [6] = test: Induction of autophagy in human HT-29 cells assessed as increase in beclin-1 protein expression by Western blotting method; assay type: functional, cell-based
How it was run: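 HT29 cells in flasks treated over two days. Total protein homogenates immunoblotted with anti-beclin-1 (1:500), with GAPDH as loading control.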

HT-29 [7] = test: Induction of Nrf2 expression in human HT-29 cells nuclei homogenates over 1 to 6 hrs by Western blotting method; assay type: functional, cell-based
How it was run: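 HT29 cells treated and fractionated, and nuclear homogenates immunoblotted with anti-Nrf2 (1:500) after SDS-PAGE and nitrocellulose transfer. Primary antibody overnight at 4°C, HRP secondary and chemiluminescence. Blots stripped and reprobed for GAPDH (1:10 000) for normalization, with the DMSO ratio set to 1.00. Representative of three independent experiments.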

HT-29 [8] = test: Induction of autophagy in human HT-29 cells assessed as increase in acidic vesicles by acridine orange staining based flow cytometry; assay type: functional, cell-based
How it was run: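 HT29 cells treated for two days with daily medium changes, stained with 1 µg/ml acridine orange for 15 min, then trypsinized and suspended in PBS. FL-3 fluorescence read by flow cytometry on 30 000 cells/sample and expressed in arbitrary units relative to DMSO-treated cells. Triplicates from three independent experiments.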

MCF7 = test: Cytotoxicity against human MCF7 cells after 72 hrs by MTT assay; assay type: functional, cell-based; details: MCF7, 72 h
How it was run: (§3)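 Cells seeded at 10^4/well, exposed 24 h later to graded concentrations (0.01–100 µM) for 72 h at 37°C; MTT 0.5 mg/ml for 2 h, formazan dissolved in DMSO, absorbance at 570 nm. […] Colon lines in DMEM, breast lines in RPMI, both with 10% FCS.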

[9] = Cytotoxicity against human HCT116 cells after 72 hrs by MTT assay; assay type: functional, cell-based; details: HCT-116, 72 h
How it was run: as §3

HT-29 [10] = test: Induction of chromatin condensation in human HT-29 cells incubated for 2 days by DAPI staining based UV fluorescent microscopy; assay type: functional, cell-based
How it was run: as §1

MDA-MB-231 = test: Cytotoxicity against human MDA-MB-231 cells after 72 hrs by MTT assay; assay type: functional, cell-based; details: MDA-MB-231, 72 h
How it was run: as §3

HT-29 [11] = test: Growth inhibition of human HT-29 cells at cytotoxic IC50 level after 3 days by trypan blue dye exclusion assay; assay type: functional
How it was run: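 HT29 cells treated 48 h after seeding, dosed daily with daily medium change over three days; drug diluted in DMSO, controls 0.1% (v/v) DMSO. Cells trypsinized, mixed 1:1 with 0.04% trypan blue, live cells counted by hematimeter. Reported as mitotic index (treated/DMSO count); triplicates from two independent experiments.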

SW-620 = test: Cytotoxicity against human SW620 cells after 72 hrs by MTT assay; assay type: functional, cell-based; details: SW-620, 72 h
How it was run: as §3

HT-29 [12] = test: Induction of mitochondrial membrane potential loss in human HT-29 cells incubated for 2 days by JC1 staining based UV fluorescent microscopy; assay type: functional, cell-based
How it was run: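 HT29 cells in dishes exposed to test agents, then 1 µM JC-1 added to the medium for 15 min at 37°C. Cells washed with warm PBS and imaged by fluorescence microscopy for J-aggregates (red channel). 50 µM CCCP for 15 min served as depolarization control.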

HT-29 [13] = test: Cytotoxicity against human HT-29 cells after 72 hrs by MTT assay; assay type: functional, cell-based; details: HT-29, 72 h
How it was run: as §3

HT-29 [14] = test: Induction of redox status changes in human HT-29 cells assessed as GSH content by fluorescence based microtiter plate method (reference value: 100%); assay type: functional
How it was run: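 HT29 cells exposed 48 h after seeding for 24 h, then extracted into ice-cold 10% perchloric acid with 2 mM EDTA and spun at 15 000 g. GSH in the supernatant measured by a fluorescence microtiter plate method; pellet protein measured by modified Lowry. Values in nmol GSH/mg protein, shown as % of DMSO controls. Triplicates from three experiments.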

HT-29 [15] = test: Induction of cell cycle arrest in human HT-29 cells assessed as accumulation at S phase by propidium iodide staining based flow cytometry (reference value: 23.9 +/- 0.3%); assay type: functional
HT-29 [16] = test: Inhibition of cell growth in human HT-29 cells assessed as mitotic index ratio in presence of 1 mM ascorbic acid (reference value: 1.12 +/- 0.03); assay type: functional
HT-29 [17] = test: Induction of redox status changes in human HT-29 cells assessed as ROS content in presence of 1 mM ascorbic acid by DCF-DA staining based fluorescence assay (reference value: 65.7 +/- 4.7%)
HT-29 [18] = test: Reduction in cell growth of human HT-29 cells at cytotoxic IC50 level after 3 days by trypan blue dye exclusion assay; assay type: functional, cell-based
How it was run: as §2

HT-29 [19] = test: Reduction in cell viability of human HT-29 cells assessed as reduction in living cell level at cytotoxic IC50 level after 24 to 48 hrs by DCF-DA and propidium iodide staining based flow cytometry; assay type: functional
How it was run: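 HT29 cells treated two days after seeding, then loaded together with 50 µM DCF-DA and 25 µg/mL propidium iodide for 15 min at 37°C. Cells trypsinised, washed and resuspended in PBS; 30 000 cells per sample read by flow cytometry (FL-1, FL-3). Viable cells (PI-negative, DCF-positive) given as % of total events. Triplicates, two independent experiments.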

HT-29 [20] = test: Induction of cell cycle arrest in human HT-29 cells assessed as accumulation at G2/M phase by propidium iodide staining based flow cytometry (reference value: 30 +/- 2%); assay type: functional

| Structure (SMILES) | Activity (HT-29 [1]) [%] | Activity (HT-29 [2]) | Activity (HT-29 [3]) [%] | Ratio (HT-29 [4]) | Activity (HT-29 [5]) [%] | Activity (HT-29 [6]) | Activity (HT-29 [7]) | Activity (HT-29 [8]) | IC50 (MCF7) [nM] | IC50 [9] [nM] | Activity (HT-29 [10]) | IC50 (MDA-MB-231) [nM] | growth inhibition (GI) (HT-29 [11]) [%] | IC50 (SW-620) [nM] | Activity (HT-29 [12]) | IC50 (HT-29 [13]) [nM] | Activity (HT-29 [14]) [%] | Activity (HT-29 [15]) [%] | Ratio (HT-29 [16]) | Activity (HT-29 [17]) [%] | other results |
| --- | --- | --- | --- | --- | --- | --- | --- | --- | --- | --- | --- | --- | --- | --- | --- | --- | --- | --- | --- | --- | --- |
| CN(C)c1ccc(/C=C2\S/C(=N\c3nc(-c4ccc(Cl)cc4)cs3)NC2=O)cc1 | 252.5 | Active | 144.4 | 0.13 | 157.6 | Active | inactive | Active | 100 | 200 | Active | 300 | <25 | 200 | Active | 500 | 109.1 | – | – | – | – |
| Cc1ccc(/C=C2\S/C(=N\c3csc(-c4ccc(Cl)cc4)c3)NC2=O)cc1 | 172 | Active | 155 | 0.02 | 95 | Active | inactive | Active | 900 | 1000 | Active | 900 | 90 | 1500 | Active | 6400 | 73.9 | 14.8 | 0.02 | 102.5 | inhibition (HT-29 [18]): Active; inhibition (HT-29 [19]): Active; Activity (HT-29 [20]): 84% |
| COc1ccc(/C=C2\S/C(=N\c3csc(-c4ccc(Cl)cc4)c3)NC2=O)cc1 | 123.1 | Active | 169.7 | 0.03 | 85.9 | Active | inactive | Active | 1000 | 1300 | Active | 1200 | 90 | 28100 | Active | 3800 | 88.8 | 18.2 | 0.03 | 97 | inhibition (HT-29 [18]): Active; inhibition (HT-29 [19]): Active; Activity (HT-29 [20]): 80.6% |
| CN(C)c1ccc(/C=C2\S/C(=N\c3csc(-c4ccc(Cl)cc4)c3)NC2=O)cc1 | 177.8 | Active | 294.4 | 0.02 | 80.1 | Active | inactive | Active | 400 | 500 | Active | 800 | 90 | 800 | Active | 1500 | 84.6 | 14.8 | 0.02 | 133.6 | inhibition (HT-29 [18]): Active; inhibition (HT-29 [19]): Active; Activity (HT-29 [20]): 83.7% |
| COc1ccc(/C=C2\S/C(=N\c3nc(-c4ccc(Cl)cc4)cs3)NC2=O)cc1 | – | Active | 103.3 | – | 80.9 | Active | inactive | Active | 100 | 400 | Active | 300 | <25 | 50 | Active | 400 | 117 | – | – | – | – |
| COc1ccc(/C=C2\S/C(=N\c3csc(-c4ccc(Cl)cc4)c3)NC2=O)cc1OC | 141.6 | Active | 116.3 | 0.04 | 83.6 | Active | – | Active | 7600 | 1700 | Active | 1900 | 90 | > 50000 | Active | 10900 | 108.1 | 11.3 | 0.04 | 112.1 | inhibition (HT-29 [18]): Active; inhibition (HT-29 [19]): Active; Activity (HT-29 [20]): 86.4% |
